ChEMBL document CHEMBL1926522, “PEG-SO(3)H catalyzed synthesis and cytotoxicity of α-aminophosphonates” (Eur J Med Chem, 2012)

Experiments:
[1] = test system: K562; assay: Cytotoxicity against human K562 cells after 24 hrs by MTT assay; type: functional, cell-based; details: K562, 24 h
In short: (§1)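 Cells from NCCS Pune, grown in RPMI-1640 with 10% heat-inactivated FBS, penicillin/streptomycin and glutamine at 37 °C, 5% CO2. Cells were washed with PBS and exposed for 24 h, first at 1, 10 and 100, then at 2–64. MTT (5 mg/mL in PBS) added for 2 h, then DMSO. IC50 read graphically from concentration vs % inhibition plot. Each point is the average of two determinations.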

[2] = test system: COLO 205; assay: Cytotoxicity against human COLO205 cells after 24 hrs by MTT assay; type: functional, cell-based; details: COLO 205, 24 h; in short: as §1
[3] = test system: K562; assay: Growth inhibition of human K562 cells at 1 uM after 24 hrs by MTT assay relative to control; type: functional; details: K562, 24 h, read-out: GI
In short: (§2)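 Exponentially growing cells in RPMI-1640 with 10% heat-inactivated FBS, 37 °C, 5% CO2. Treated 24 h at the single stated concentration. MTT (5 mg/mL in PBS) added for 2 h at 37 °C, then DMSO. Percent proliferation inhibition was calculated versus control. Independent experiments in duplicate, values averaged from two determinations.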

[4] = test system: K562; assay: Growth inhibition of human K562 cells at 10 uM after 24 hrs by MTT assay relative to control; type: functional; details: K562, 24 h, read-out: GI; in short: as §2
[5] = test system: COLO 205; assay: Growth inhibition of human COLO205 cells at 1 uM after 24 hrs by MTT assay relative to control; type: functional; details: COLO 205, 24 h, read-out: GI; in short: as §2
[6] = test system: COLO 205; assay: Growth inhibition of human COLO205 cells at 10 uM after 24 hrs by MTT assay relative to control; type: functional; details: COLO 205, 24 h, read-out: GI; in short: as §2
[7] = Growth inhibition of human HEK293 cells at 1 uM after 24 hrs by MTT assay relative to control; type: cell-based; details: read-out: GI; in short: as §2
[8] = Growth inhibition of human HEK293 cells at 10 uM after 24 hrs by MTT assay relative to control; type: cell-based; details: read-out: GI; in short: as §2
[9] = Lipophilicity, log P of the compound; type: physicochemical; details: octanol/water

SMILES	IC50 [1]	IC50 [2]	inhibition of growth at 1 µM [3]	inhibition of growth at 10 µM [4]	inhibition of growth at 1 µM [5]	inhibition of growth at 10 µM [6]	inhibition at 24 h, 1 µM [7]	inhibition at 24 h, 10 µM [8]	logP [9]
CCOP(=O)(OCC)C(Nc1cccc(Br)c1)c1ccc(-c2ccncc2)cc1 (configuration not stated)	10 µM	5 µM	41.7%	53.8%	31.3%	71.6%	1%	2.3%	5.72
CCOP(=O)(OCC)C(Nc1nc2ccc([N+](=O)[O-])cc2s1)c1ccc(-c2ccncc2)cc1 (configuration not stated)	31 µM	10 µM	0.9%	18.9%	34.4%	48.1%	0%	0.3%	
CCOP(=O)(OCC)C(Nc1nccs1)c1ccc(-c2ccncc2)cc1 (configuration not stated)	24 µM	10 µM	0%	24%	37.1%	47.9%	1%	2.5%	
CCOP(=O)(OCC)C(Nc1ccccc1)c1ccc(-c2ccncc2)cc1 (configuration not stated)	> 100 µM	18 µM	0%	0%	18.1%	31%	0%	0%	
CCOP(=O)(OCC)C(NCc1cccnc1)c1ccc(-c2ccncc2)cc1 (configuration not stated)	10 µM	8 µM	26%	48.4%	27.6%	60.1%	3.1%	3.6%	4.55
CCOP(=O)(OCC)C(Nc1ccncc1)c1ccc(-c2ccncc2)cc1 (configuration not stated)	32 µM	10 µM	0%	15.7%	14%	53.4%	0.5%	1.9%	
CCOP(=O)(OCC)C(Nc1ccc(Cl)c([N+](=O)[O-])c1)c1ccc(-c2ccncc2)cc1 (configuration not stated)	19 µM	12 µM	14.3%	24.9%	35%	45.1%	1.2%	3.4%	
CCOP(=O)(OCC)C(Nc1cccc([N+](=O)[O-])c1)c1ccc(-c2ccncc2)cc1 (configuration not stated)	20 µM	14 µM	0%	25.8%	39.5%	41.1%	0%	1.2%	
CCOP(=O)(OCC)C(Nc1ccc(F)c(Cl)c1)c1ccc(-c2ccncc2)cc1 (configuration not stated)	22 µM	10 µM	26%	26.2%	44.5%	47%	0.2%	1.2%	
CCOP(=O)(OCC)C(Nc1nc2ccccc2s1)c1ccc(-c2ccncc2)cc1 (configuration not stated)	35 µM	15 µM	0%	15.7%	36.6%	41%	2.5%	2.5%	
